# Measurements: ChEMBL document CHEMBL1151761, “Radiohalogenated prostate-specific membrane antigen (PSMA)-based ureas as imaging agents for prostate cancer” (J Med Chem, 2008)
# Columns and labels:
# Type in all cases: ADME, organism-based
# Pancreas = assay: Biodistribution in pancreas of PSMA expressing human PC3 PIP and PSMA deficient human PC3 flu cells xenografted SCID mouse at 2 uCi, iv after 60 mins; details: in vivo, 1 h
# [1] = Ratio of drug level in tumor to pancreas of human PSMA expressing PC3 PIP and PSMA deficient human PC3 flu cells xenografted SCID mouse at 2 uCi, iv after 30 mins; details: in vivo, 0.5 h
# Procedure, shortened: (§1)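 Male SCID mice carried subcutaneous PSMA+ PC-3 PIP (left shoulder) and PC-3 flu (right shoulder) xenografts, 1-5 × 10^6 cells in HBSS, and were used at 3-5 mm tumor diameter. Tail-vein injection of 2 µCi radioligand; four mice per time point, killed by cervical dislocation. %ID/g from a standard dilution of the dose, decay-corrected, mean ± SD; PIP tumor:organ ratios.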
# [2] = Ratio of drug level in tumor to small intestine of human PSMA expressing PC3 PIP and PSMA deficient human PC3 flu cells xenografted SCID mouse at 2 uCi, iv after 30 mins; details: in vivo, 0.5 h
# Procedure, shortened: (§2)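 Male SCID mice carried subcutaneous xenografts: PSMA+ PC-3 PIP behind the left shoulder and PSMA− PC-3 flu behind the right, 1–5 × 10^6 cells in HBSS. Mice were used at 3–5 mm tumor diameter. 2 μCi was given by tail vein, and 4 mice per time point were killed by cervical dislocation. %ID/g came from a standard dilution of the dose, decay-corrected. Ratio is PIP tumor %ID/g to organ %ID/g.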
# [3] = Ratio of drug level in tumor to large intestine of human PSMA expressing PC3 PIP and PSMA deficient human PC3 flu cells xenografted SCID mouse at 2 uCi, iv after 30 mins; details: in vivo, 0.5 h; procedure, shortened: as §1
# Blood = assay: Biodistribution in blood of PSMA expressing human PC3 PIP and PSMA deficient human PC3 flu cells xenografted SCID mouse at 2 uCi, iv after 5 hrs; details: in vivo
# Heart = assay: Biodistribution in heart of PSMA expressing human PC3 PIP and PSMA deficient human PC3 flu cells xenografted SCID mouse at 2 uCi, iv after 30 mins; details: in vivo, 0.5 h
# [4] = Biodistribution in large intestine of PSMA expressing human PC3 PIP and PSMA deficient human PC3 flu cells xenografted SCID mouse at 2 uCi, iv after 30 mins; details: in vivo, 0.5 h; procedure, shortened: as §1
# Muscle tissue = assay: Biodistribution in muscle of PSMA expressing human PC3 PIP and PSMA deficient human PC3 flu cells xenografted SCID mouse at 2 uCi, iv after 30 mins; details: in vivo, 0.5 h
# Spleen = assay: Biodistribution in spleen of PSMA expressing human PC3 PIP and PSMA deficient human PC3 flu cells xenografted SCID mouse at 2 uCi, iv after 30 mins; details: in vivo, 0.5 h
# [5] = Ratio of drug level in tumor to muscle of human PSMA expressing PC3 PIP and PSMA deficient human PC3 flu cells xenografted SCID mouse at 2 uCi, iv after 60 mins; details: in vivo, 1 h; procedure, shortened: as §1
# [6] = Ratio of drug level in tumor to bladder of human PSMA expressing PC3 PIP and PSMA deficient human PC3 flu cells xenografted SCID mouse at 2 uCi, iv after 30 mins; details: in vivo, 0.5 h; procedure, shortened: as §1
# Lung = assay: Biodistribution in lung of PSMA expressing human PC3 PIP and PSMA deficient human PC3 flu cells xenografted SCID mouse at 2 uCi, iv after 60 mins; details: in vivo, 1 h
# Liver = assay: Biodistribution in liver of PSMA expressing human PC3 PIP and PSMA deficient human PC3 flu cells xenografted SCID mouse at 2 uCi, iv after 2 hrs; details: in vivo
# [7] = Ratio of drug level in tumor to small intestine of human PSMA expressing PC3 PIP and PSMA deficient human PC3 flu cells xenografted SCID mouse at 2 uCi, iv after 60 mins; details: in vivo, 1 h; procedure, shortened: as §2
# [8] = Ratio of drug level in tumor to large intestine of human PSMA expressing PC3 PIP and PSMA deficient human PC3 flu cells xenografted SCID mouse at 2 uCi, iv after 2 hrs; details: in vivo; procedure, shortened: as §1
# [9] = Ratio of drug level in tumor to blood of human PSMA expressing PC3 PIP and PSMA deficient human PC3 flu cells xenografted SCID mouse at 2 uCi, iv after 5 hrs
# Procedure, shortened: (§3)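 Male SCID mice carried subcutaneous xenografts of PSMA+ PC-3 PIP cells behind the left shoulder and PSMA− PC-3 flu cells behind the right (1–5 × 10^6 cells in HBSS), used at a tumour diameter of 3–5 mm. Each mouse received 2 μCi of radioiodinated tracer via the tail vein. Tissues were harvested at each time point for %ID/g against a standard dilution of the dose, decay-corrected. Ratios are PIP tumour:organ.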
# [10] = Ratio of drug level in tumor to liver of human PSMA expressing PC3 PIP and PSMA deficient human PC3 flu cells xenografted SCID mouse at 2 uCi, iv after 2 hrs; details: in vivo; procedure, shortened: as §1
# Urinary bladder = assay: Biodistribution in bladder of PSMA expressing human PC3 PIP and PSMA deficient human PC3 flu cells xenografted SCID mouse at 2 uCi, iv after 60 mins; details: in vivo, 1 h
# [11] = Ratio of drug level in tumor to blood of human PSMA expressing PC3 PIP and PSMA deficient human PC3 flu cells xenografted SCID mouse at 2 uCi, iv after 2 hrs; procedure, shortened: as §3
smiles,measurement,setting,value
O=C(O)CC[C@H](NC(=O)N[C@@H](CCCCNC(=O)c1ccc([18F])cc1)C(=O)O)C(=O)O,Drug uptake,Pancreas,0.3 % ID/g
same,Ratio,[1],11
same,Ratio,[2],5
same,Ratio,[3],7
same,Drug uptake,Blood,0.03 % ID/g
same,Drug uptake,Heart,0.8 % ID/g
same,Drug uptake,[4],1.2 % ID/g
same,Drug uptake,Muscle tissue,2.4 % ID/g
same,Drug uptake,Spleen,12.7 % ID/g
same,Ratio,[5],13
same,Ratio,[6],1
same,Drug uptake,Lung,0.5 % ID/g
same,Drug uptake,Liver,11.7 % ID/g
same,Ratio,[7],11
same,Ratio,[8],19
same,Kp at 5 h,[9],117
same,Ratio,[10],0.3
same,Drug uptake,Urinary bladder,17 % ID/g
same,Kp at 2 h,[11],9
